Laboratory results: ChEMBL document CHEMBL1159061, “Synthesis and biological properties of iron chelators based on a bis-2-(2-hydroxy-phenyl)-thiazole-4-carboxamide or -thiocarboxamide (BHPTC) scaffold” (Bioorg Med Chem, 2010)
Calls of active or inactive are those of the source. The calls are words filed in the database; no cut-off is given here.

Tests used:
[1] = test system: HL-60; test: Antiproliferative activity against human HL60 cells at 1 uM after 72 hrs by MTS assay; type: functional; conditions: HL-60, 72 h
Outline: (§1)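 Cells grown under 5% CO2: KB and HepG2 in DMEM with 10% FCS, penicillin, streptomycin and fungizone; HCT116, HT29, HCT15, MCF7, MCF7R, SK-OV3, PC-3, A549, HL60, K562 and SF268 in RPMI. Cells were plated in 96-well plates and dosed 24 h later from DMSO stocks (controls 1% DMSO final). After 72 h, MTS was added for 3 h at 37 °C and absorbance read at 490 nm. Inhibition = (1 − OD treated/OD control)×100, in triplicate.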

[2] = Antiproliferative activity against human HepaRG cells after 72 hrs by MTT assay in presence of iron(3); type: functional, cell-based
Outline: (§2)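 Proliferating HepaRG cells at day 4 (seeded at 2.5×10⁴/cm² in William's E, 10% FCS, insulin, glutamine, hydrocortisone) were exposed for 72 h to a concentration series, with or without added iron(III) as each line states. Viability was read by MTT (0.5 mg/L as printed) for 3 h in serum-free medium, DMSO-solubilized formazan at 535 nm, expressed as % of control SDH activity.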

[3] = test system: SK-OV-3; test: Antiproliferative activity against human SKOV3 cells at 1 uM after 72 hrs by MTS assay; type: functional; conditions: SK-OV-3, 72 h; outline: as §1
[4] = test system: KB; test: Antiproliferative activity against human KB cells at 10 uM after 72 hrs by MTS assay; type: functional; outline: as §1
[5] = test system: SF-268; test: Antiproliferative activity against human SF268 cells at 10 uM after 72 hrs by MTS assay; type: functional; conditions: SF-268, 72 h; outline: as §1
[6] = test system: HCT-15; test: Antiproliferative activity against human HCT15 cells at 10 uM after 72 hrs by MTS assay; type: functional; conditions: HCT-15, 72 h; outline: as §1
[7] = test system: K562; test: Antiproliferative activity against human K562 cells at 1 uM after 72 hrs by MTS assay; type: functional; conditions: K562, 72 h; outline: as §1
[8] = test system: HCT-116; test: Antiproliferative activity against human HCT116 cells at 10 uM after 72 hrs by MTS assay; type: functional; conditions: HCT-116, 72 h; outline: as §1
[9] = test system: MCF7; test: Antiproliferative activity against doxorubicin-resistant human MCF7 cells at 1 uM after 72 hrs by MTS assay; type: functional; conditions: MCF7, 72 h; outline: as §1
[10] = test system: KB; test: Antiproliferative activity against human KB cells at 1 uM after 72 hrs by MTS assay; type: functional; outline: as §1
[11] = test system: HT-29; test: Antiproliferative activity against human HT-29 cells at 1 uM after 72 hrs by MTS assay; type: functional; conditions: HT-29, 72 h; outline: as §1
[12] = test system: SK-OV-3; test: Antiproliferative activity against human SKOV3 cells at 10 uM after 72 hrs by MTS assay; type: functional; conditions: SK-OV-3, 72 h; outline: as §1
[13] = test system: HCT-116; test: Antiproliferative activity against human HCT116 cells at 1 uM after 72 hrs by MTS assay; type: functional; conditions: HCT-116, 72 h; outline: as §1
[14] = test system: PC-3; test: Antiproliferative activity against human PC3 cells at 10 uM after 72 hrs by MTS assay; type: functional; conditions: PC-3, 72 h; outline: as §1
[15] = test system: SF-268; test: Antiproliferative activity against human SF268 cells at 1 uM after 72 hrs by MTS assay; type: functional; conditions: SF-268, 72 h; outline: as §1
[16] = test system: A549; test: Antiproliferative activity against human A549 cells at 10 uM after 72 hrs by MTS assay; type: functional; conditions: A549, 72 h; outline: as §1
[17] = Induction of iron chelating activity by calcein fluorescence assay; type: physicochemical
Outline: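 Cell-free calcein assay in 20 mM HEPES, 150 mM NaCl, pH 7.3, at 20 °C with orbital stirring. Calcein was quenched with iron(III) for 6 h to maximal quenching. Fluorescence recovery (ex 485/em 520 nm) was followed for 1 h at various chelator concentrations, and the initial dequenching rate was derived from the kinetics. Three independent experiments.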

[18] = test system: PC-3; test: Antiproliferative activity against human PC3 cells at 1 uM after 72 hrs by MTS assay; type: functional; conditions: PC-3, 72 h; outline: as §1
[19] = test system: MCF7; test: Antiproliferative activity against human MCF7 cells at 10 uM after 72 hrs by MTS assay; type: functional; conditions: MCF7, 72 h; outline: as §1
[20] = test system: HepG2; test: Antiproliferative activity against human HepG2 cells at 1 uM after 72 hrs by MTS assay; type: functional; conditions: HepG2, 72 h; outline: as §1
[21] = test system: MCF7; test: Antiproliferative activity against doxorubicin-resistant human MCF7 cells at 10 uM after 72 hrs by MTS assay; type: functional; conditions: MCF7, 72 h; outline: as §1
[22] = Antiproliferative activity against human HepaRG cells after 72 hrs by MTT assay; type: functional, cell-based; outline: as §2
[23] = test system: HL-60; test: Antiproliferative activity against human HL60 cells at 10 uM after 72 hrs by MTS assay; type: functional; conditions: HL-60, 72 h; outline: as §1
[24] = test system: K562; test: Antiproliferative activity against human K562 cells at 10 uM after 72 hrs by MTS assay; type: functional; conditions: K562, 72 h; outline: as §1
[25] = test system: MCF7; test: Antiproliferative activity against human MCF7 cells at 1 uM after 72 hrs by MTS assay; type: functional; conditions: MCF7, 72 h; outline: as §1
[26] = test system: HT-29; test: Antiproliferative activity against human HT-29 cells at 10 uM after 72 hrs by MTS assay; type: functional; conditions: HT-29, 72 h; outline: as §1
[27] = test system: HepG2; test: Antiproliferative activity against human HepG2 cells at 10 uM after 72 hrs by MTS assay; type: functional; conditions: HepG2, 72 h; outline: as §1
[28] = test system: A549; test: Antiproliferative activity against human A549 cells at 1 uM after 72 hrs by MTS assay; type: functional; conditions: A549, 72 h; outline: as §1
[29] = test system: HCT-15; test: Antiproliferative activity against human HCT15 cells at 1 uM after 72 hrs by MTS assay; type: functional; conditions: HCT-15, 72 h; outline: as §1
[30] = test system: HepaRG; test: Cytotoxicity against human HepaRG cells assessed as increase in extracellular LDH release at >100 uM after 72 hrs in presence of iron(3); type: functional, cell-based
[31] = test system: Hepatocyte; test: Cytoprotective activity in human hepatocytes assessed as inhibition of FeNTA-induced increase in extracellular LDH activity relative to control; type: functional; design: scale not given: the % may be the effect or the level left

SMILES	inhibition at 1 µM [1]	inhibition at 1 µM [3]	inhibition at 10 µM [4]	inhibition at 10 µM [5]	inhibition at 10 µM [6]	inhibition at 1 µM [7]	inhibition at 10 µM [8]	inhibition at 1 µM [9]	inhibition at 1 µM [10]	inhibition at 1 µM [11]	inhibition at 10 µM [12]	inhibition at 1 µM [13]	inhibition at 10 µM [14]	inhibition at 1 µM [15]	inhibition at 10 µM [16]	inhibition at 1 µM [18]	inhibition at 10 µM [19]	inhibition at 1 µM [20]	inhibition at 10 µM [21]	IC50 [22]	further results
COC(=O)c1ccc(O)c(-c2nc(C(=S)NCCOCCOCCNC(=S)c3csc(-c4cc(C(=O)OC)ccc4O)n3)cs2)c1	0%	10%	58%	62%	42%	1%	69%	0%	5%	0%	45%	6%	54%	0%	98%	10%	10%	0%	64%	42 µM	IC50 [2]: 50 µM; IC50 [17]: 0.5 µM; inhibition at 10 µM [23]: 52%; inhibition at 10 µM [24]: 53%; inhibition at 1 µM [25]: 0%; inhibition at 10 µM [26]: 3%; inhibition at 10 µM [27]: 43%; inhibition at 1 µM [28]: 8%; inhibition at 1 µM [29]: 1%
O=C(O)c1ccc(O)c(-c2nc(C(=O)NCCOCCOCCNC(=O)c3csc(-c4cc(C(=O)O)ccc4O)n3)cs2)c1	0%	4%	2%	0%	0%	0%	0%	0%	0%	0%	7%	0%	8%	0%	0%	0%	0%	0%	2%	120 µM	Activity [30]: Active; inhibition at 10 µM [23]: 0%; inhibition at 10 µM [24]: 9%; inhibition at 1 µM [25]: 0%; inhibition at 10 µM [26]: 1%; Activity [31]: 179%; inhibition at 10 µM [27]: 0%; inhibition at 1 µM [28]: 1%; inhibition at 1 µM [29]: 0%
COC(=O)c1ccc(O)c(-c2nc(C(=O)NCCOCCOCCNC(=O)c3csc(-c4cc(C(=O)OC)ccc4O)n3)cs2)c1	0%	10%	28%	19%	14%	2%	13%	0%	0%	0%	22%	0%	37%	0%	11%	8%	4%	0%	19%	64 µM	IC50 [2]: 78 µM; IC50 [17]: 1 µM; Activity [30]: Active; inhibition at 10 µM [23]: 0%; inhibition at 10 µM [24]: 10%; inhibition at 1 µM [25]: 0%; inhibition at 10 µM [26]: 4%; Activity [31]: 148%; inhibition at 10 µM [27]: 26%; inhibition at 1 µM [28]: 0%; inhibition at 1 µM [29]: 11%
CC(=O)N(O)CCCCCNC(=O)CCC(=O)N(O)CCCCCNC(=O)CCC(=O)N(O)CCCCCN [DEFEROXAMINE]	0%	5%	16%	33%	46%	0%	20%	0%	0%	0%	52%	0%	44%	0%	50%	1%	0%	0%	9%	50 µM	IC50 [2]: 70 µM; IC50 [17]: 4.4 µM; inhibition at 10 µM [23]: 0%; inhibition at 10 µM [24]: 0%; inhibition at 1 µM [25]: 0%; inhibition at 10 µM [26]: 42%; Activity [31]: 162%; inhibition at 10 µM [27]: 0%; inhibition at 1 µM [28]: 2%; inhibition at 1 µM [29]: 0%
O=C(O)c1ccc(O)c(-c2nc(C(=S)NCCOCCOCCNC(=S)c3csc(-c4cc(C(=O)O)ccc4O)n3)cs2)c1	0%	3%	0%	5%	8%	0%	0%	0%	0%	0%	2%	0%	0%	0%	7%	0%	0%	0%	1%	114 µM	IC50 [17]: 0.07 µM; Activity [30]: Active; inhibition at 10 µM [23]: 0%; inhibition at 10 µM [24]: 2%; inhibition at 1 µM [25]: 0%; inhibition at 10 µM [26]: 0%; inhibition at 10 µM [27]: 0%; inhibition at 1 µM [28]: 0%; inhibition at 1 µM [29]: 0%
